Source: ChEMBL document CHEMBL1681762, “Application of plant allylpolyalkoxybenzenes in synthesis of antimitotic phenstatin analogues” (2011)

Legend:
Format in all cases: functional
Paracentrotus lividus [1] = assay: Antiproliferative activity against sea urchin embryo assessed as cleavage alteration after 10 to 15 mins fertilization 45 to 60 mins before first mitotic cycle completion
How it was run: (§1)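 Phenotypic in vivo assay on fertilized sea urchin eggs, scored for cleavage alteration or arrest. Reported value is the effective threshold concentration (EC), from duplicate measurements.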

Paracentrotus lividus [2] = assay: Antiproliferative activity against sea urchin embryo assessed as cleavage arrest after 10 to 15 mins fertilization 45 to 60 mins before first mitotic cycle completion; how it was run: as §1
Paracentrotus lividus [3] = assay: tubulin-destabilizing activity in sea urchin embryo assessed as embryo spinning treated immediately 8 to 10 hrs after fertilization
How it was run: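 Free-swimming sea urchin blastulae were treated and monitored for behavioural change. Reported value is the effective threshold concentration (EC), from duplicate measurements.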

| SMILES | EC (Paracentrotus lividus [1]) [µM] | EC (Paracentrotus lividus [2]) [µM] | EC (Paracentrotus lividus [3]) [µM] |
| --- | --- | --- | --- |
| COc1ccc(C(=O)c2cc3c(c(OC)c2OC)OCO3)cc1O | 1 | 4 | >5 |
| COc1ccc(C(=O)c2cc(OC)c3c(c2OC)OCO3)cc1O | 2 | >4 | >5 |
| COc1ccc(C(=O)c2cc(OC)c3c(c2)OCO3)cc1O | 0.001 | 0.01 | 0.1 |
| COc1ccc(C(=O)c2cc(OC)c(OC)c(OC)c2OC)cc1O | 2 | >4 | >5 |
| COc1ccc(C(=O)c2ccc3c(c2)OCCO3)cc1O | 0.1 | 0.2 | >5 |
| COc1ccc(C(=O)c2ccc3c(c2)OCCO3)cc1 | 0.5 | 1 | >5 |
| COc1ccc(/C=C\c2cc(OC)c(OC)c(OC)c2)cc1O [COMBRETASTATIN A4] | 0.002 | 0.01 | 0.05 |
| COc1ccc(/C=C\c2cc(OC)c3c(c2)OCO3)cc1O [Combretastatin A-2] | 0.002 | 0.01 | 0.05 |
| COc1ccc(C(=O)c2cc(OC)c(OC)c(OC)c2)cc1O [PHENSTATIN] | 0.01 | 0.05 | 0.5 |
